One assay deals with T1, Phospholipase D1 (Homo sapiens, UniProt Q13393).
T1 sequence (Q13393 whole entry): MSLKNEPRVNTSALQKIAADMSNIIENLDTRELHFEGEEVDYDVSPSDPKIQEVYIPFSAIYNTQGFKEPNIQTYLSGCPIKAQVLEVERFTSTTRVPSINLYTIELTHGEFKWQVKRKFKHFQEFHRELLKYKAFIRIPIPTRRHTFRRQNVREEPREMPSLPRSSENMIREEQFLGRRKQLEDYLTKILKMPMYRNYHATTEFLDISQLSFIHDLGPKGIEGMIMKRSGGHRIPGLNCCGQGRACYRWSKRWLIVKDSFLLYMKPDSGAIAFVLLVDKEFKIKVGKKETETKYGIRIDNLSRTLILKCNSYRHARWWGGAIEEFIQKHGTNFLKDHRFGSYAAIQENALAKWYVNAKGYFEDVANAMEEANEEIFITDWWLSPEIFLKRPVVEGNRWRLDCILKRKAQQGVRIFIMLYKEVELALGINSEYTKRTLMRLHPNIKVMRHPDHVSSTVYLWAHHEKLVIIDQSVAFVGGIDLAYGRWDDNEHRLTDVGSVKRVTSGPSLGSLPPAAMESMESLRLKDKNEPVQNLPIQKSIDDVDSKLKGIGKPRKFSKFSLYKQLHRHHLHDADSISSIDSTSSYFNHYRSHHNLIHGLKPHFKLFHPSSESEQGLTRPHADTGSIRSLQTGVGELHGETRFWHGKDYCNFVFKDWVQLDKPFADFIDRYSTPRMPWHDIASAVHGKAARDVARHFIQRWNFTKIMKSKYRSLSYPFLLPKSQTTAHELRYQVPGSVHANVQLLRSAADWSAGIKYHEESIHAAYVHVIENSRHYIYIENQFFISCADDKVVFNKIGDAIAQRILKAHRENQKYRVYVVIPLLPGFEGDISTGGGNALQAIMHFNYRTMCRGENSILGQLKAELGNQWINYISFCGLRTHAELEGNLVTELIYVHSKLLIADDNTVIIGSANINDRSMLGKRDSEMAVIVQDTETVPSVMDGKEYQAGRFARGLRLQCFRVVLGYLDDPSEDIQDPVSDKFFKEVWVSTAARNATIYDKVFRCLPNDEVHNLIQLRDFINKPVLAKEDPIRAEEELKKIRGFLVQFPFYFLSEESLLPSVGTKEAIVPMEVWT
Nature of the assay: Inhibition of PLD1 (unknown origin) expressed in human Calu1 cells by cell-based assay. Also noted: species or system Calu-1.

Assay [1] deals with Calu-1. Description: Selectivity ratio of IC50 for PLD2 (unknown origin) expressed in HEK293-gfp cells to IC50 for PLD1 (unknown origin) expressed in human Calu1 cells. It counts as cell-based. In outline: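 Both IC50s come from cellular assays. PLD1 was measured in Calu-1 cells and PLD2 in HEK293-gfp PLD2 cells. Each IC50 was determined in triplicate. The value is the PLD2 IC50 divided by the PLD1 IC50.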

The target in another assay is D(2) dopamine receptor (Homo sapiens, UniProt P14416). Description: Inhibition of dopamine D2 receptor (unknown origin).
Chain of D(2) dopamine receptor (P14416 whole entry): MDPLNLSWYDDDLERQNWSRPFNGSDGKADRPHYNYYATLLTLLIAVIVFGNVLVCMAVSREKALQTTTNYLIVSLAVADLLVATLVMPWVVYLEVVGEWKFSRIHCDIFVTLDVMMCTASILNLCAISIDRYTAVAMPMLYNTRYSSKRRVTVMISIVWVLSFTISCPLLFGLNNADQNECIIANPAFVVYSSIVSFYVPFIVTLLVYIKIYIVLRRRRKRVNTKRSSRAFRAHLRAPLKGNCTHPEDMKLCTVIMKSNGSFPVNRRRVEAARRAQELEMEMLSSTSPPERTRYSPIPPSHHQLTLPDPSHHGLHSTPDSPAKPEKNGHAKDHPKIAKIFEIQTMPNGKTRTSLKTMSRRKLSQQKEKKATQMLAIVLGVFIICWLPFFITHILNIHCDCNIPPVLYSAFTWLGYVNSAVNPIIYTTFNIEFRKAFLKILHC
In the next assay the target is Phospholipase D2 (Homo sapiens, UniProt O14939). Nature of the assay: Inhibition of PLD2 (unknown origin) expressed in HEK293-gfp cells by cell-based assay. Put shortly: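 Cellular assay in HEK293-gfp PLD2 cells; each IC50 determined in triplicate.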
Chain of Phospholipase D2 (O14939 whole entry): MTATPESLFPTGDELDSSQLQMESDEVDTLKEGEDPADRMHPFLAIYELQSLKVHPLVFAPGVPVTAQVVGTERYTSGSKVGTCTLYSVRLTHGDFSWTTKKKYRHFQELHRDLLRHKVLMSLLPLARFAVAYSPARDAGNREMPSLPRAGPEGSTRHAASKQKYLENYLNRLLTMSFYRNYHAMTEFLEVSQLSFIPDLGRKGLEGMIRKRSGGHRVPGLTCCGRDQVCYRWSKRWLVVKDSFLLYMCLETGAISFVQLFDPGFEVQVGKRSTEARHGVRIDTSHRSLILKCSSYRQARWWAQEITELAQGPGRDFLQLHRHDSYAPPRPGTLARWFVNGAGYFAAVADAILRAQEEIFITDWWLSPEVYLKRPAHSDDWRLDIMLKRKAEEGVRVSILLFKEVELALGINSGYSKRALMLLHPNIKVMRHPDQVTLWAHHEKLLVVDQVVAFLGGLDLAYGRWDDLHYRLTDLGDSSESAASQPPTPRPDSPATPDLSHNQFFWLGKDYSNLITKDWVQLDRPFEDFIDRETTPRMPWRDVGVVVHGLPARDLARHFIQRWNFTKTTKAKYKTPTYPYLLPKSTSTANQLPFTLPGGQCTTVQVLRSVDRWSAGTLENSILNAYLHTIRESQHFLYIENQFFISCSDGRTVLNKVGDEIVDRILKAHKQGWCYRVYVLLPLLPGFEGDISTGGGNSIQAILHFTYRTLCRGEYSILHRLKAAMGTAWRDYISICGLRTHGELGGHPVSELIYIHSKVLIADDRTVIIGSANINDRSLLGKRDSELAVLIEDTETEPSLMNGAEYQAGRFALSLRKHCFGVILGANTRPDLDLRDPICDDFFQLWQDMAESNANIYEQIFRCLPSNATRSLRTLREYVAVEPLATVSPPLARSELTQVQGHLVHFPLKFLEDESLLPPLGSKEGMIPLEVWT
The subject of assay [2] is Calu-1. Description: Selectivity ratio of IC50 for PLD1 (unknown origin) expressed in human Calu1 cells to IC50 for PLD2 (unknown origin) expressed in HEK293-gfp cells. Format: cell-based.

One may read the IC50 as the midpoint of a concentration-inhibition curve. The low end stands for higher potency, the high end for lower potency. As to `CC1CC(n2c(=O)[nH]c3ccccc32)CCN1CCNC(=O)c1ccc(F)cc1` (stereo not drawn), the IC50 on Phospholipase D1 came to 636 nM. In the assay on Calu-1 [1], the Ratio IC50 was found to be 11.5.
As to `O=C(NCCN1CCC(n2c(=O)[nH]c3ccccc32)C(F)C1)c1ccc(F)c(F)c1` (stereo not drawn), the figures for the IC50 against Phospholipase D1 and on D(2) dopamine receptor were 21 nM and above 10 µM, respectively. Moreover, the Ratio IC50 with Calu-1 [1] was 4.7.
At Phospholipase D1, `O=C(NCCN1CC2CC(n3c(=O)[nH]c4ccccc43)CC2C1)c1ccc2ccccc2c1` (stereo not drawn) showed an IC50 of 244 nM. In the assay with Calu-1 [1], the Ratio IC50 amounted to 7.3.
Take `O=C(NCCN1CC2CC(n3c(=O)[nH]c4ccccc43)CC2C1)c1ccc(F)cc1` (stereo not drawn): the IC50 amounted to 870 nM at Phospholipase D1 and 3570 nM on Phospholipase D2. In the assay with Calu-1 [1], the Ratio IC50 turned out to be 4.
As to `O=C(NCCN1CC2CC(n3c(=O)[nH]c4ccccc43)CC2C1)c1ccc(Br)cc1` (stereo not drawn), 468 nM corresponded to half-maximal inhibition on Phospholipase D1 (IC50). Moreover, the Ratio IC50 in the assay with Calu-1 [1] amounted to 5.5.
In the case of `O=C(NCCN1CC2CC(n3c(=O)[nH]c4ccccc43)CC2C1)c1cc2cc(F)ccc2[nH]1` (stereo not drawn), the values for the IC50 on Phospholipase D1 and against Phospholipase D2 were 230 nM and 1240 nM, respectively. Moreover, the Ratio IC50 in the assay with Calu-1 [1] was 5.4.
In the same order, the values of `O=C(NCCN1CC2CC(n3c(=O)[nH]c4ccccc43)CC2C1)c1cc2ccccc2[nH]1` (stereo not drawn) are 72 nM, 220 nM and 3.
In the same order, the values of `O=C(NCCN1CC2CC(n3c(=O)[nH]c4ccccc43)CC2C1)c1ccc(F)c(F)c1` (stereo not drawn) are 820 nM, 3250 nM and 3.9.
Regarding `CC(CNC(=O)c1ccc2ccccc2c1)N1CCC2(CC1)C(=O)NCN2c1ccccc1` (racemic), the IC50 at Phospholipase D1 came out at 315 nM; at Phospholipase D2, 64 nM. Besides, the Ratio IC50 in the assay with Calu-1 [2] came out at 5.
Take `CC(CNC(=O)c1ccc(F)cc1)N1CCC2(CC1)C(=O)NCN2c1ccccc1` (racemic): the IC50 on Phospholipase D1 came to 1490 nM; at Phospholipase D2, 290 nM. Besides, in the assay with Calu-1 [2], the Ratio IC50 stood at 5.
The like results for `CC(CNC(=O)c1ccc(Br)cc1)N1CCC2(CC1)C(=O)NCN2c1ccccc1` (racemic) were, in that order, 230 nM, 120 nM and 2.
The like results for `CC(CNC(=O)c1cc2cc(F)ccc2[nH]1)N1CCC2(CC1)C(=O)NCN2c1ccccc1` (racemic) were, in that order, 35 nM, 18 nM and 2.
The like results for `CC(CNC(=O)c1cc2ccccc2[nH]1)N1CCC2(CC1)C(=O)NCN2c1ccccc1` (racemic) were, in that order, 21 nM, 6 nM and 3.
For `CC(CNC(=O)c1ccc(F)c(F)c1)N1CCC2(CC1)C(=O)NCN2c1ccccc1` (racemic), the IC50 amounted to 1080 nM against Phospholipase D1 and 17 nM at Phospholipase D2. Further, the Ratio IC50 with Calu-1 [2] amounted to 63.
The compound `CC1CC(n2c(=O)[nH]c3ccccc32)CCN1CCNC(=O)[C@@H]1C[C@H]1c1ccccc1` (relative stereo) came in with an IC50 on Phospholipase D1 of 115 nM. In addition, in the assay with Calu-1 [1], the Ratio IC50 is 24.
As for `O=C(NCCN1CC2CC(n3c(=O)[nH]c4ccccc43)CC2C1)[C@@H]1C[C@H]1c1ccccc1` (relative stereo), the IC50 at Phospholipase D1 was determined as 1080 nM; on Phospholipase D2, 115 nM.

(Values after ChEMBL document CHEMBL3352006, “Further evaluation of novel structural modifications to scaffolds that engender PLD isoform selective inhibition” (Bioorg Med Chem Lett, 2014).)
